Experimental data: ChEMBL document CHEMBL1122650, “Synthesis and central nervous system properties of 2-[(alkoxycarbonyl)amino]-4(5)-phenyl-2-imidazolines” (J Med Chem, 1984)
Activity calls are given as the source filed them. No cut-off for these calls is given here.

System: not listed separately
Assay: HPLC capacity factor (k')
Type: ADME
Settings: not given
For `COC(=O)NC1=NC(c2ccccc2SC)CN1C` (stereo not given), the “Log k'” value was 0.63.
For `COC(=O)NC1=NC(c2cccc(F)c2)CN1` (stereo not given), the “Log k'” value was -0.1.
With `CC(C)COC(=O)NC1=NC(c2ccccc2)CN1` (stereo not given) the “Log k'” value was 0.94.
With `COC(=O)NC1=NC(c2ccc(SC)cc2)CN1C` (stereo not given) the “Log k'” value was 0.61.

System: Mus musculus
Assay: Compound was evaluated in vivo for reserpine hypothermia after oral administration in mouse.
Type: functional
Settings: not given
Outline: (§1)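 Male HLa (ICR) BR mice, 18-24 g, in groups of eight; reserpine 5 mg/kg ip given 2 h before oral test compound as aqueous solution. Rectal temperature taken hourly; 1-4-h hypothermia assessed by analysis of variance.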
Molecule `COC(=O)NC1=NC(c2cccc(F)c2)CN1` (stereo not given) has an ED50 of 36 mg/kg.

System: Mus musculus
Assay: Compound was evaluated in vivo for reserpine hypothermia after oral administration in mouse. Minimum active dose was reported, with the percent reversal at 10 mg/kg in parenthesis.
Type: functional
Settings: not given
Outline: (§2)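 Male HLa (ICR) BR mice (18-24 g), groups of eight, dosed ip with 5 mg/kg reserpine 2 h before oral test compound given as aqueous solution. Rectal temperature measured hourly; 1-4-h thermia assessed by analysis of variance.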
Molecule `CCC1(c2ccccc2)C(=O)NC(=O)NC1=O` [PHENOBARBITAL] has an ED50 of 22 mg/kg.
Molecule `CN1C(=O)CN=C(c2ccccc2)c2cc(Cl)ccc21` [DIAZEPAM] has an ED50 of 1 mg/kg.
For `CNC1=Nc2ccc(Cl)cc2C(c2ccccc2)=[N+]([O-])C1` [CHLORDIAZEPOXIDE], the ED50 was 5 mg/kg.

System: Mus musculus
Assay: Compound was evaluated in vivo for reserpine hypothermia after oral administration in mouse. Minimum active dose was reported; 10-30% reduction.
Type: functional, organism-based
Settings: not given
Outline: as §1
For `CC(C)COC(=O)NC1=NC(c2ccccc2)CN1` (stereo not given), the ED50 was 10-30% reduction.

System: Mus musculus
Assay: Compound was evaluated in vivo for reserpine hypothermia after oral administration in mouse. Minimum active dose was reported; Inactive
Type: functional, organism-based
Settings: not given
Outline: as §1
With `COC(=O)NC1=NC(c2ccc(SC)cc2)CN1C` (stereo not given) the ED50 was “inactive”.

Organism: Mus musculus
Assay: Evaluated for antagonism of reserpine induced hypothermia;I= Inactive
Type: functional, organism-based
Settings: not given
Outline: as §1
With `COC(=O)NC1=NC(c2ccccc2SC)CN1C` (stereo not given) the HYPO was “inactive”.
For `COC(=O)NC1=NC(c2ccc(SC)cc2)CN1C` (stereo not given), the HYPO was “inactive”.

Organism: Mus musculus
Assay: Compound was evaluated for antagonism of reserpine induced hypothermia;I= Inactive.
Type: functional, organism-based
Settings: not given
Outline: as §2
For `CNC1=Nc2ccc(Cl)cc2C(c2ccccc2)=[N+]([O-])C1` [CHLORDIAZEPOXIDE], the HYPO was “inactive”.
With `CC(C)COC(=O)NC1=NC(c2ccccc2)CN1` (stereo not given) the HYPO was “inactive”.

Organism: Mus musculus
Assay: Mouse behavior activity was determined; D=Depressant
Type: functional, organism-based
Settings: not given
Outline: (§3)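 Male Simonsen (ICR) fBR mice, 18-24 g, groups of three, given 3, 10, 30, 100, 300 or 1000 mg/kg ip as aqueous solution and observed for behavioral profile; deaths followed up to 7 days.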
In the case of `COC(=O)NC1=NC(c2ccccc2SC)CN1C` (stereo not given), the Mouse behavior activity is reported as “Depressant”.

Organism: Mus musculus
Assay: Mouse behavior activity was determined; D = Depressant
Type: functional, organism-based
Settings: not given
Outline: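 Male Simonsen (ICR) fBR mice (18-24 g) given 3, 10, 30, 100, 300 or 1000 mg/kg ip as aqueous solution and observed for behaviour in groups of three.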
In the case of `CCC1(c2ccccc2)C(=O)NC(=O)NC1=O` [PHENOBARBITAL], the Mouse behavior activity is reported as “Depressant”.
In the case of `CN1C(=O)CN=C(c2ccccc2)c2cc(Cl)ccc21` [DIAZEPAM], the Mouse behavior activity is reported as “Depressant”.
In the case of `CNC1=Nc2ccc(Cl)cc2C(c2ccccc2)=[N+]([O-])C1` [CHLORDIAZEPOXIDE], the Mouse behavior activity is reported as “Depressant”.

Organism: Mus musculus
Assay: Mouse behavior activity was determined; D=Depressant.
Type: functional, organism-based
Settings: not given
Outline: as §3
In the case of `COC(=O)NC1=NC(c2cccc(F)c2)CN1` (stereo not given), the Mouse behavior activity is reported as “Depressant”.

Organism: Mus musculus
Assay: Mouse behavior activity was determined; Inactive
Type: functional, organism-based
Settings: not given
Outline: as §3
In the case of `COC(=O)NC1=NC(c2ccc(O)cc2)CN1` (stereo not given), the Mouse behavior activity is reported as “inactive”.

Organism: Mus musculus
Assay: Mouse behavior activity was determined; ST= Stimulant, D = Depressant
Type: functional, organism-based
Settings: not given
Outline: as §3
For `O=C1NC(=O)C(c2ccccc2)(c2ccccc2)N1` [PHENYTOIN], the Mouse behavior activity was “Stimulant”.

Organism: Mus musculus
Assay: Mouse behavior activity was determined; Dwk= Depressant Weak.
Type: functional, organism-based
Settings: not given
Outline: as §3
With `CC(C)COC(=O)NC1=NC(c2ccccc2)CN1` (stereo not given) the Mouse behavior activity was “Depressant”.

Organism: Mus musculus
Assay: Compound was evaluated for antagonism of reserpine induced hypothermia; I = inactive
Type: functional, organism-based
Settings: not given
Outline: as §1
With `O=C1NC(=O)C(c2ccccc2)(c2ccccc2)N1` [PHENYTOIN] the HYPO was “inactive”.

System: not listed separately
Assay: Compound was evaluated for lethal dose in mouse in groups of ten (values in parentheses indicates 95% confidence limits)
Type: toxicity, organism-based
Settings: in vivo
`CCC1(c2ccccc2)C(=O)NC(=O)NC1=O` [PHENOBARBITAL] gave an LD50 of 222 mg/kg.
For `CNC1=Nc2ccc(Cl)cc2C(c2ccccc2)=[N+]([O-])C1` [CHLORDIAZEPOXIDE], the LD50 was 254 mg/kg.
Work on `O=C1NC(=O)C(c2ccccc2)(c2ccccc2)N1` [PHENYTOIN] yielded an LD50 of 700 mg/kg.

Organism: Mus musculus
Assay: Compound was evaluated for maximal electroshock antagonism (MES) against mice
Type: functional
Settings: not given
Outline: (§4)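 Male HLa (ICR) BR mice, groups of eight to ten, dosed ip (aqueous solution) 15 min before transcorneal electroshock (50 mA, 0.2 s). End point: abolition of tonic hind-limb extension; quantal ED50 by Litchfield-Wilcoxon.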
With `COC(=O)NC1=NC(c2cccc(F)c2)CN1` (stereo not given) the ED50 was 70 mg/kg.
`COC(=O)NC1=NC(c2ccc(SC)cc2)CN1C` (stereo not given) showed an ED50 of 100 mg/kg.

Organism: Mus musculus
Assay: Compound was evaluated for maximal electroshock antagonism (MES) against mice; Inactive
Type: functional, organism-based
Settings: not given
Outline: as §4
For `COC(=O)NC1=NC(c2ccc(O)cc2)CN1` (stereo not given), the ED50 was “inactive”.
For `COC(=O)NC1=NC(c2ccccc2SC)CN1C` (stereo not given), the ED50 was “inactive”.

Organism: Mus musculus
Assay: Compound was evaluated for maximal electroshock antagonism (MES) against mice; Inactive.
Type: functional, organism-based
Settings: not given
Outline: as §4
With `CC(C)COC(=O)NC1=NC(c2ccccc2)CN1` (stereo not given) the ED50 was “inactive”.

Organism: Mus musculus
Assay: Righting ability was determined in mice […] rapid rolling (aroused)
Type: functional
Settings: not given
Outline: (§5)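 Male Simonsen (ICR) fBR mice, 18-24 g, groups of ten, dosed with aqueous compound. Righting ability checked before (unaroused) and after (aroused) rapid rolling in the hand; ED50 by Litchfield-Wilcoxon method.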
In the case of `CCC1(c2ccccc2)C(=O)NC(=O)NC1=O` [PHENOBARBITAL], the Loss of righting reflex is reported as 107 mg/kg.
Work on `CN1C(=O)CN=C(c2ccccc2)c2cc(Cl)ccc21` [DIAZEPAM] yielded a Loss of righting reflex of 136 mg/kg.
Work on `CNC1=Nc2ccc(Cl)cc2C(c2ccccc2)=[N+]([O-])C1` [CHLORDIAZEPOXIDE] yielded a Loss of righting reflex of 140 mg/kg.

Organism: Mus musculus
Assay: Righting ability was determined in mice before rapid rolling (unaroused)
Type: functional
Settings: not given
Outline: as §5
Molecule `CCC1(c2ccccc2)C(=O)NC(=O)NC1=O` [PHENOBARBITAL] has a Loss of righting reflex of 60 mg/kg.
Molecule `CN1C(=O)CN=C(c2ccccc2)c2cc(Cl)ccc21` [DIAZEPAM] has a Loss of righting reflex of 67 mg/kg.
`COC(=O)NC1=NC(c2ccccc2SC)CN1C` (stereo not given) showed a Loss of righting reflex of 70 mg/kg.
In the case of `CNC1=Nc2ccc(Cl)cc2C(c2ccccc2)=[N+]([O-])C1` [CHLORDIAZEPOXIDE], the Loss of righting reflex is reported as 53 mg/kg.

Organism: Mus musculus
Assay: Compound was evaluated for maximal electroshock antagonism (MES) against mice (values in parentheses indicates 95% confidence limits)
Type: functional
Settings: not given
Outline: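 Male HLa (ICR) BR mice, groups of eight to ten, given compound ip as aqueous solution 15 min before transcorneal electroshock (50 mA, 0.2 s). End point was abolition of tonic hind-limb extension; quantal ED50 derived by Litchfield-Wilcoxon.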
Molecule `CCC1(c2ccccc2)C(=O)NC(=O)NC1=O` [PHENOBARBITAL] has an ED50 of 15 mg/kg.
With `CN1C(=O)CN=C(c2ccccc2)c2cc(Cl)ccc21` [DIAZEPAM] the ED50 was 7 mg/kg.
With `O=C1NC(=O)C(c2ccccc2)(c2ccccc2)N1` [PHENYTOIN] the ED50 was 6 mg/kg.

System: not listed separately
Assay: Lethal dose in mouse, in groups of ten
Type: toxicity, organism-based
Settings: in vivo
For `COC(=O)NC1=NC(c2ccc(O)cc2)CN1` (stereo not given), the LD50 was 700 mg/kg.
In the case of `COC(=O)NC1=NC(c2ccccc2SC)CN1C` (stereo not given), the LD50 is reported as 200 mg/kg.
`COC(=O)NC1=NC(c2cccc(F)c2)CN1` (stereo not given) showed an LD50 of 200 mg/kg.
With `CC(C)COC(=O)NC1=NC(c2ccccc2)CN1` (stereo not given) the LD50 was 700 mg/kg.
